The whole screen tested about 130,000 compounds, of which about 1,000 (0.77%) were called active. About 1% were inconclusive and are not listed. This is one part of a sample in which actives are shown more often than they occur.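 The calls were made as follows: active = activation at 2 µM above a set limit, confirmed on inspection of the cell images; inconclusive = above the set limit but not confirmed on image inspection; inactive = the rest.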

The experiment is described as follows: insulin gene promoter stimulation in islet cells – imaging, TRM-6 cells, eGFP reporter, cell count, primary screen (AID 1296).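 As to activation: share of cells whose green reporter signal exceeds an intensity cutoff.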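 As to normalized cell count: cells counted after 48 h compound exposure.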 The following applies: at 2 µM; activation: stronger effect = higher value, plate-scaled: unstimulated 0, stimulated control 100; normalized cell count: measured here: cell count (toxicity). Put shortly:
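System – human fetal islet-derived TRM-6 cells with tamoxifen-inducible insulin promoter–eGFP reporter · Amount – 1,000 cells per well · Schedule – overnight tamoxifen, then two-day compound incubation at 37 °C · Detection – high-content imaging of fixed cells with Hoechst nuclear stain · Read-out – percent cells above green-intensity threshold, converted to percent activation versus plate controls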
For `COc1ccc(CC(=O)Nc2ccc(-c3nnc(-c4ccccc4)o3)cc2)cc1`, the activation was 6.45% (inactive) and the normalized cell count amounted to 115%.

For the molecule `CCOC(=O)CNC(=O)CSc1ccc2nnc(-c3cccnc3)n2n1`, the activation was 0% (inactive) and the normalized cell count is 132%.

As for `N#CCC(=O)NC(=O)NCC1CC1`, the activation is 9.09% (inactive) and the normalized cell count is 118%.

`CSc1ccccc1NC(=O)Cc1ccc(Br)cc1`: the activation is -3.85% (inactive) and the normalized cell count is 70.6%.

As to `Cc1cccc(C(=O)Nc2ccc(C(=O)/C=C/c3cccs3)cc2)c1`, the activation was 9.3% (inactive) and the normalized cell count is 81.7%.

`O=C(NC1CC1)c1cccc(Br)c1`: the activation is -3.12% (inactive) and the normalized cell count was found to be 91.1%.

Regarding `C=CCc1cccc2cc(C(=O)OCC)c(=O)oc12`, the activation is 7.14% (inactive) and the normalized cell count came out at 70.6%.

`O=C(CCCN1C(=O)/C(=C/c2ccco2)SC1=S)Nc1ccccc1`: the activation is 0% (inactive) and the normalized cell count was 158%.

For `O=C(CN(c1ccccc1)S(=O)(=O)c1ccc(Cl)cc1)Nc1ccccc1C(=O)N1CCCC1`, the activation is 93.5% (active) and the normalized cell count is 74.8%.

Turning to `CCn1c(Cc2cccs2)nnc1SCC(=O)c1ccc(C)cc1`, the activation is 433% (active) and the normalized cell count was found to be 93.9%.

As to `Cc1ccc2cc3cc(C(=O)N4CCCCCC4)oc3nc2c1`, the activation was 183% (active) and the normalized cell count was determined as 233%.

For `CCN(CC(=O)Nc1ccc(Cl)c(S(=O)(=O)N(C)C)c1)Cc1nc2ccccc2c(=O)[nH]1`, the activation is 8.33% (inactive) and the normalized cell count stood at 83.9%.

On to `CCN(CC)CCn1c(/N=C/c2cc(Br)ccc2O)nc2ccccc21`, for which the activation is 149% (inactive) and the normalized cell count was 133%.

Turning to `Cc1cccc(CSc2nnc(Cn3c(=O)sc4ccccc43)n2C)c1`, the activation was -50% (inactive) and the normalized cell count is 79.6%.

As for `COC(=O)Nc1sc2nc(C)cc(C)c2c1-n1cccc1`, the activation is -3.7% (inactive) and the normalized cell count stood at 74.8%.

In the case of `COc1cc(NC(=O)Nc2ccc(C)cc2)cc([N+](=O)[O-])c1`, the activation was -6.45% (inactive) and the normalized cell count was 133%.

As for `COc1ccc(C(=O)NC(=S)NNC(=O)CCc2ccccc2)cc1`, the activation was -3.57% (inactive) and the normalized cell count turned out to be 91.6%.

As for `O=C(CSc1ncnc2scc(-c3ccccc3)c12)NCc1ccc2c(c1)OCO2`, the activation is 0% (inactive) and the normalized cell count amounted to 109%.

Take `Cc1ccc(S(=O)(=O)N(CC(=O)N2CCc3ccccc3C2)c2cccc(Cl)c2)cc1`: the activation was 5% (inactive) and the normalized cell count was found to be 94.9%.

Regarding `COC(=O)c1[nH]c2ccccc2c1NC(=O)CN1CCCc2ccccc21`, the activation was 209% (active) and the normalized cell count was determined as 75.4%.

Turning to `O=C(NC1CCCC1)C(NS(=O)(=O)c1ccc(Br)s1)c1ccccc1` (stereo not given), the activation was 107% (inactive) and the normalized cell count was determined as 72.4%.

As for `CCCc1nc2c([nH]1)C(c1cccnc1)C(C#N)=C(N)O2` (stereo not given), the activation was -6.67% (inactive) and the normalized cell count stood at 147%.

Regarding `CCOC(=O)C(NC(=O)CC(C)C)(Nc1sc2c(c1C(N)=O)CCCC2)C(F)(F)F` (stereo not given), the activation is 450% (active) and the normalized cell count was determined as 72.9%.

Take `CCOC(=O)c1[nH]c2ccc(OC)cc2c1NC(=O)N1CCOCC1`: the activation is 3.57% (inactive) and the normalized cell count is 45.3%.

As to `O=C(Nc1ccccc1)OCc1cn(-c2ccc(Cl)cc2)nn1`, the activation was 6.06% (inactive) and the normalized cell count came out at 118%.

(Values after PubChem BioAssay AID1296 (Columbia University Molecular Screening Center, 2008).)
